What was measured:
[1] = system: Human immunodeficiency virus 1; assay: Antiviral activity against HIV1 RF infected in human CEM-SS cells assessed as inhibition of viral replication incubated for 6 days by XTT assay; format: functional, organism-based
How it was run: (§1)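 CEM-SS cells (2.5 × 10³/well) in RPMI with 10% FBS, 2 mM L-glutamine, penicillin/streptomycin; six serial compound concentrations added with HIV-1 RF titered to give 85–95% cell killing at day 6. AZT run in parallel as positive control. Incubated 6 days at 37 °C, 5% CO2; viability by XTT (OD 450/650 nm). EC50 from percent CPE reduction; SI = TC50/EC50.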

[2] = (§2) Cytotoxicity against human CEM-SS cells assessed as reduction in cell viability incubated for 6 days by […]; format: cell-based; settings: CEM-SS cells, read-out: TC50
How it was run: (§3)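 Uninfected CEM-SS cells (2.5 × 10³/well) in RPMI with 10% FBS, 2 mM L-glutamine, penicillin/streptomycin, exposed to six serial compound concentrations for 6 days at 37 °C, 5% CO2. Viability read by XTT staining (OD 450/650 nm); TC50 derived from percent viability of uninfected drug-control wells.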

[3] = Selectivity index, ratio of TC50 for human CEM-SS cells to EC50 for HIV1 RF infected in human CEM-SS cells; format: toxicity, cell-based; settings: for selectivity ratio: CEM-SS cells, read-out: Selectivity Index; how it was run: as §1
[4] = Prodrug activation in human PBMC cells assessed as 2-(3-amino 3-oxopropylcarbamoyl)benzenethiolate formation; format: cell-based
CEM-SS = assay: as §2; format: cell-based; settings: cem-ss, 144 h, read-out: TC50 (the source's name); how it was run: as §3
[5] = Dissociation constant, pKa of compound; format: physicochemical
[6] = Drug metabolism of compound in phosphate buffer incubated for 12 hrs in presence of acetyl-1,2,13C2 CoA by 13C-NMR spectrometric method
How it was run: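 Thiol and acetyl-1,2-13C2 CoA at 10:1 stoichiometric ratio incubated in degassed (helium-sparged) 0.1 M phosphate buffer pH 7.0 (4:1 H2O/D2O) with 2% DMF, 37 °C, 12 h in a sealed NMR tube. Equilibrium confirmed by 13C NMR monitoring; equilibrium constant for thiol–thioester exchange determined from spectra.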

[7] = Drug metabolism of compound in glutathione assessed as 2-(3-amino 3-oxopropylcarbamoyl)benzenethiolate formation
[8] = Drug metabolism of compound in nucleophilic proteinogenic cysteines assessed as 2-(3-amino 3-oxopropylcarbamoyl)benzenethiolate formation
[9] = Human immunodeficiency virus 1, RF, CEM-SS, 144 h

Row | SMILES | EC50 [1, 9] | CC50 at 144 h [2] | selectivity ratio [3] | further results
1 | CCCC(=O)OCSc1ccccc1C(=O)N1CCC[C@H]1C(N)=O | > 100 µM | > 100 µM | – | –
2 | CCCC(=O)OCSc1ccccc1C(=O)Nc1ccccc1C(N)=O | 5.1 µM | 50.1 µM | 9.82 | –
3 | CCCC(=O)OCSc1ccccc1C(=O)N(C)CC(=O)NC | > 100 µM | 62.5 µM | – | –
4 | CCCC(=O)OC[Se]c1ccccc1C(=O)NCC(N)=O | > 100 µM | 6.8 µM | – | –
5 | CCCC(=O)OCSc1ccccc1C(=O)Nc1ccc(C(N)=O)cc1 | 1.6 µM | 39 µM | 24.4 | –
6 | CCCC(=O)OCSc1ccccc1C(=O)NCC(=O)NCCN(C)C | 6.6 µM | 76.9 µM | 11.6 | –
7 | CCCC(=O)OCSc1ccccc1C(=O)NCCCCNC(C)=O | 0.57 µM | 17.4 µM | 30.5 | –
8 | CCCC(=O)OCSc1ccccc1C(=O)NCCC(N)=O | 2.4 µM | > 100 µM | – | Drug metabolism [4]: Metabolite_Detected
9 | CCCC(=O)OCSc1ccccc1C(=O)NCCCC(N)=O | 1.2 µM | 56.6 µM | 47.2 | –
10 | CCCC(=O)OCSc1ccccc1C(=O)N[C@H]1CCC[C@@H]1C(N)=O | – | – | – | EC50 [1]: 2.9 µM; CC50 (CEM-SS): 43.3 µM; Selectivity Index [3]: 15
11 | CCCC(=O)OCSc1ccccc1C(=O)NCC(=O)NCC(=O)OC | 4.9 µM | > 100 µM | > 20.4 | –
12 | C#CCNC(=O)CNC(=O)c1ccccc1SCOC(=O)CCC | 4.7 µM | 95.4 µM | 20.3 | –
13 | CCCC(=O)OCSc1ccccc1C(=O)N[C@H]1CCC[C@@H]1C(N)=O (racemic) | – | 31.2 µM | – | EC50 [1]: 0.9 µM; Selectivity Index [3]: 34.7
14 | CCCC(=O)OCSc1ccccc1C(=O)N(C)CC(N)=O | > 100 µM | 55.3 µM | – | –
15 | CCCC(=O)OCSc1ccccc1C(=O)NCCCNC(C)=O | 1.1 µM | 21.1 µM | 19.2 | –
16 | CCCC(=O)OCSc1ccccc1C(=O)NCC(=O)OC | > 100 µM | 27.3 µM | – | –
17 | NC(=O)CCNC(=O)c1ccccc1S | – | – | – | pKa [5]: 5.83; Ke [6]: 0.0023
18 | CCCC(=O)OCSc1c(C)cccc1C(=O)NCCC(N)=O | > 100 µM | – | – | –
19 | CCCC(=O)OCSc1ccccc1C(=O)NCC(=O)NCc1ccccc1 | 4.8 µM | 29.3 µM | 6.1 | –
20 | CCCC(=O)OCSc1c(F)cccc1C(=O)NCCC(N)=O | > 100 µM | – | – | –
21 | CCCC(=O)OCSc1ccc(OC(F)(F)F)cc1C(=O)NC(C)(C)C(N)=O | – | < 56.1 µM | – | –
22 | CCCC(=O)OCSc1ccccc1C(=O)NCCCCCCNC(C)=O | 1.5 µM | 8 µM | 5.33 | –
23 | CCCC(=O)OCSc1ccccc1C(=O)N(C)CC(=O)N(C)C | > 100 µM | 57.3 µM | – | –
24 | CCCC(=O)OCSc1ccccc1C(=O)NCC(=O)NCC(N)=O | 27.5 µM | > 100 µM | > 3.64 | –
25 | CCCC(=O)OCSc1ccccc1C(=O)NCC(=O)NC(C)C | 5 µM | 92 µM | 18.4 | –

Row | SMILES | EC50 [1, 9] | CC50 at 144 h [2] | selectivity ratio [3] | further results
26 | CCCC(=O)OCSc1ccccc1C(=O)OCC(N)=O | > 100 µM | 82.1 µM | – | –
27 | CCCC(=O)OCSc1ccccc1C(=O)NCCCCCC(N)=O | 3.1 µM | 16.3 µM | 5.26 | –
28 | CCCC(=O)OCSc1ccccc1CC(=O)NCC(N)=O | > 100 µM | > 100 µM | – | –
29 | CCCC(=O)OCSc1ccccc1C(=O)NCC(=O)N(C)C | 4.7 µM | 38.3 µM | 8.15 | –
30 | CCCC(=O)OCSc1ccccc1C(=O)N[C@H]1CCC[C@H]1C(N)=O (racemic) | 5.32 µM | 89.9 µM | 16.9 | –
31 | CCCC(=O)OCSc1ccccc1C(=O)NCC(=O)NC | 1.4 µM | > 100 µM | > 71.4 | –
32 | CCCC(=O)OCSc1ccccc1C(=O)NCC(=O)NC(C)(C)C | 9.1 µM | 46.8 µM | 5.14 | –
33 | CCCC(=O)OCSc1ccccc1C(=O)Nc1cccc(C(N)=O)c1 | 1.2 µM | 17.5 µM | 14.6 | –
34 | CCCC(=O)OCSc1ccccc1C(=O)N[C@H]1CCC[C@H]1C(N)=O | – | – | – | EC50 [1]: 3 µM; CC50 (CEM-SS): 84.8 µM; Selectivity Index [3]: 28.3
35 | CCCC(=O)OC[Se]c1ccccc1C(=O)NCCC(N)=O | 8.6 µM | 10.5 µM | 1.22 | –
36 | CC(=O)Sc1ccccc1C(=O)NCCC(N)=O | – | – | – | Ka [7]: 84 M⁻¹ s⁻¹; Ka [8]: 84 M⁻¹ s⁻¹
37 | CCCC(=O)OCSc1ccccc1C(=O)NCC(N)=O | 2.9 µM | > 100 µM | – | –
38 | CCCC(=O)OCSc1ccccc1C(=O)NCCCCC(N)=O | 3.7 µM | 51.7 µM | 14 | –
39 | CCCC(=O)OCSc1ccccc1C(=O)NCCCCCNC(C)=O | 3.9 µM | 9.2 µM | 2.36 | –
40 | CCCC(=O)OCSc1ccc(OC)cc1C(=O)NCCC(N)=O | 1.5 µM | > 100 µM | – | –
41 | CCCC(=O)OCSc1ccccc1C(N)=O | > 100 µM | 12.4 µM | – | –
42 | CCCC(=O)OCSc1ccccc1C(=O)NC1(C(N)=O)CCCC1 | < 8.2 µM | > 100 µM | – | –
43 | CCCC(=O)OCSc1ccccc1C(=O)N[C@@H]1CCC[C@@H]1C(N)=O | 1.8 µM | 90 µM | 50 | –
44 | NC(=O)CCNC(=O)c1cccc(S)c1 | > 100 µM | > 100 µM | – | –
45 | CCCC(=O)OCSc1ccccc1C(=O)NCCNC(C)=O | 2.6 µM | 91.9 µM | 35.3 | –
46 | CCCC(=O)OCSc1ccccc1C(=O)NC | > 100 µM | 5.7 µM | – | –
47 | CCCC(=O)OCSc1ccccc1C(=O)N[C@@H]1CCC[C@H]1C(N)=O | 1.7 µM | 43.7 µM | 25.7 | –
48 | CCCCCNC(=O)CNC(=O)c1ccccc1SCOC(=O)CCC | 10.3 µM | 24.8 µM | 2.41 | –
49 | CCCC(=O)OCSc1ccccc1C(=O)NCCCCCCC(N)=O | 1 µM | 10.4 µM | 10.4 | –

Reference: ChEMBL document CHEMBL4364289, “The structure-activity profile of mercaptobenzamides' anti-HIV activity suggests that thermodynamics of metabolism is more important than binding affinity to the target” (Eur J Med Chem, 2019)
